Laboratory results reported in the RNAGym collection of RNA variant scans (doi:10.1038/s41586-018-0170-7).

B1: tRNA (parent)
chain: GUUCCGUUGGCGUAAUGGUAACGCGUCUCCCUCCUAAGGAGAAGACUGCGGGUUCGAGUCCCGUACGGAACG

Variants of: B1
Assay: yeast fitness, log relative to wild type (ln ratio); higher = fitter; tRNA-Arg(CCU), competitive growth, 37 C, 1 M NaCl
Method in brief: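 For each genotype, fitness is defined as the natural log of its generation number over the wild type's. The tRNA-Arg(CCU) variant library was on a HIS3 centromeric plasmid in BY4742 with the chromosomal gene removed, and pools were first grown 4 generations in SC-HIS at 30 °C and then ~6.5 generations (~26.5 h) in SC-HIS 1M NaCl at 37 °C. Generations were calculated from OD-scaled log2 output/input frequency, weighted by inverse variance across replicates, using counts from 125 bp paired-end Illumina sequencing.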

Variant	yeast fitness (ln)
G6A C46U A69G C71U	-0.109
G1A G6A C46U C66U A70G	-0.189
U2C G6U C27U C46U C66A A70G	-0.0216
G1A U2G G6U C46U A69G A70G C71U	-0.309
U2C G6U A43C C46U C66A A69G A70U C71U	-0.396
G6U C46U C66U A69G A70G C71U	-0.205
G6A A43C A70G C71U	-0.283
U2G G6A C27U A43C C46U C66A A70U	-0.115
U2G G6U C27U C46U C66U A69G A70G	-0.277
G1A U2G C46U C66A A70U C71U	-0.152
U2G G6U	-0.0233
G1A C46U C66A A70U C71U	-0.171
G1A U2G G6A A43C A69G A70U C71U	-0.411
U2G G6U C27U C66A A70G C71U	-0.239
G1A U2G A43C C46U A70G	-0.114
G1A U2C G6U C46U C66U C71U	-0.0885
G1A C27U A70G C71U	-0.11
U2G A69G A70G	-0.147
G1A G6A C27U A43C A70G	-0.21
G6U A43C C46U C66U A69G A70G	-0.313
G6A C66U A69G A70G C71U	-0.41
U2G G6U C27U A43C C46U C66A A69G A70G C71U	-0.279
G1A U2G G6A C27U A43C A69G A70G C71U	-0.354
G1A U2C G6A C27U C66U A70G	-0.128

Variant	yeast fitness (ln)
G1A G6U C27U A43C A70G C71U	-0.426
G6U C27U C66U A70G	-0.288
G1A U2C C27U A43C C46U C71U	-0.178
G6A C27U A43C C66U A70U C71U	-0.441
G1A A43C C46U C71U	-0.00436
G1A U2C A43C C46U C66U A70G C71U	-0.0729
U2C G6A A43C C46U C66A A69G A70G C71U	-0.112
G6A C27U A43C C46U A69G A70U C71U	-0.441
G1A U2G G6A C46U C66U A69G A70U	-0.383
G6U A43C C66U A70U C71U	-0.481
G1A U2C G6U C46U C66A A70G C71U	-0.0251
U2G G6U C27U C66U C71U	-0.31
G1A G6U A43C C46U A70U	-0.219
G1A U2G G6A C27U A43C C46U A69G C71U	-0.283
U2C A43C C46U C66U A70G	-0.0311
G1A U2G G6A A70G C71U	-0.172
G1A U2G G6U A43C A69G A70G C71U	-0.439
G1A G6U C27U C46U C66A A69G A70U C71U	-0.37
C66A C71U	-0.0269
G1A U2G G6U C27U A43C C46U C66A A70U	-0.309
G1A U2G A43C C46U A70G C71U	-0.342
C27U C66A A69G A70G	-0.25
G1A U2G G6A C27U A43C C46U C66U A70U C71U	-0.645
G1A G6U C46U A70G C71U	-0.227

Variant	yeast fitness (ln)
G1A U2C C46U A70U	-0.0782
U2C A43C A69G A70U	-0.235
U2C G6U C46U C66A C71U	-0.211
U2C C27U A43C C66A A70U C71U	-0.319
G1A C27U A43C C66U A69G C71U	-0.343
G1A C27U C46U C66U A69G A70G C71U	-0.255
U2C G6A C27U C46U C66A A70G	-0.0252
G6U A69G A70G	-0.16
G1A G6A C27U C66U A69G A70G	-0.386
U2G G6U C66U A69G A70G	-0.251
U2C C27U A69G A70G	-0.0516
G1A U2C G6A C27U A43C C46U C66U A70G C71U	-0.0245
U2G G6U C27U C46U A69G A70G C71U	-0.268
G1A C27U C46U A69G A70G	-0.166
G1A C27U C46U A69G A70U	-0.118
U2G G6U C66A A70G	-0.0514
G1A U2G G6U C27U A43C A70U	-0.338
G1A U2G G6A C27U	-0.0861
G1A U2G G6A C27U C46U C66U C71U	-0.196
U2C G6U C27U C46U C71U	-0.235
U2C G6U A43C A70G C71U	-0.185
U2C A43C C66A A70U	-0.0829
U2G G6U A70G C71U	-0.173
G6U C27U C46U C66A A69G A70G C71U	-0.254

Variant	yeast fitness (ln)
U2C C46U C66U A70G C71U	-0.00524
A43C C46U C66A A70U C71U	-0.128
G6A C46U C66U A70G	-0.0166
G1A U2C G6A C27U C46U C66U A70U	-0.0971
G1A U2C C27U C46U C66A A69G A70G C71U	-0.294
U2C G6U A43C C66U A70U	-0.194
U2C G6A C27U C46U C66U A70U	-0.112
U2C G6U C27U A43C C66A A70U	-0.167
U2C A43C A70U	-0.0907
G1A G6A A69G A70U C71U	-0.247
U2G C27U A43C C66U A69G A70U C71U	-0.42
G6U A43C C46U C66A A70U C71U	-0.214
G1A G6U C27U A43C C66A A70U	-0.264
U2G G6A A43C C46U C66U	-0.147
U2G G6A C27U C46U A70U	-0.106
G6U C27U C66A A70G	-0.0711
G1A G6A C27U A43C A69G A70G C71U	-0.33
U2C A43C C46U C66U A69G A70G C71U	-0.315
U2G A43C A69G	0.00792
G1A U2G A43C C46U A69G C71U	-0.18
G1A U2G G6U A69G A70U C71U	-0.255
U2G G6U C46U A70G C71U	-0.165
G1A U2C C27U A70U C71U	-0.288
U2C C66U A69G A70U C71U	-0.404

Variant	yeast fitness (ln)
G1A U2G G6U C27U A43C C46U	-0.363
G1A A43C C46U A69G A70U C71U	-0.33
G1A U2C C27U A43C C46U C66U A70U C71U	-0.297
G1A U2C C27U A43C C46U A70G C71U	-0.012
U2C G6A C27U C66A A70G C71U	-0.106
G1A G6A A43C C46U A70G C71U	-0.214
G6A A43C C66A A70U	-0.188
G1A G6A C27U A69G A70G	-0.342
G6A A69G A70U C71U	-0.315
G6A C46U C66U A69G A70G C71U	-0.581
G1A U2C G6U C27U C46U C66U A69G A70G C71U	-0.699
G1A U2G C46U C66A A69G A70U	-0.0906
A43C C46U A70U	-0.00645
U2C G6U C46U C66U A69G A70U	-0.0758
U2C C27U C46U C66U	-0.0297
U2C A69G A70G C71U	-0.0131
G6A C46U C66A A70G	-0.117
U2G G6A C27U C46U C66U A70G	-0.364
G1A A43C C46U C66U	-0.151
U2G C27U A43C C66A A69G A70U	-0.291
U2C C27U C66U A69G A70U C71U	-0.453
G1A G6A C46U C66U A69G A70U C71U	-0.363
G1A U2G C27U C46U C66U C71U	-0.21
G1A G6U A43C C66U A69G A70G	-0.469

Variant	yeast fitness (ln)
U2G G6A A70U C71U	-0.107
U2G G6U C46U C66A A70G C71U	-0.26
A43C C46U A69G	0.00452
U2C C27U C46U C66A C71U	-0.0945
U2C G6A C66A A70G	-0.0699
G1A A43C C46U C66U A70G	-0.1
C27U A43C C46U C66U A70U	-0.109
G1A G6A C66U A69G A70G	-0.235
U2C C27U A69G A70G C71U	-0.0353
U2G G6A C46U A69G C71U	-0.124
C66A A70U	-0.00405
U2G G6A C27U C66A	-0.186
U2G G6A C27U A69G A70G C71U	-0.245
U2G G6U C27U A43C A70G	-0.232
U2G G6A A69G	-0.135
U2C G6U C27U A43C C46U	-0.0629
A69G	-0.00462
G1A C27U C46U A69G A70U C71U	-0.301
G1A G6U C27U C46U C66A A70U	-0.249
G6U C27U A43C C71U	-0.281
U2G C27U A43C A69G	-0.0811
U2G G6U C27U C46U C66U A69G C71U	-0.527
U2C G6A C27U A43C C66A C71U	-0.333
G1A G6A C27U C46U A70U	-0.164

Variant	yeast fitness (ln)
U2G G6A A43C A69G A70U	-0.171
G1A U2G G6A C27U C46U A70G	-0.237
U2G G6U C27U C66A A70G	-0.243
G1A U2C C46U A69G A70G	-0.029
G1A U2G G6U A43C C66A A70U C71U	-0.387
U2G G6A A43C C66A A70G C71U	-0.198
G1A G6A C46U C66A C71U	-0.258
U2G G6U A43C C46U A69G C71U	-0.221
U2G A43C A69G A70U	-0.023
G6A A43C A70U	-0.143
G1A U2C C27U A43C C66U A69G A70U C71U	-0.397
G1A U2G A43C C46U C66A A69G A70U	-0.252
G6U C27U C66A A69G C71U	-0.806
A43C A70G	-0.022
A43C A70U	-0.0384
G1A U2G A43C C46U A70U C71U	-0.00171
G1A U2G G6U C66A A69G A70U C71U	-0.335
G1A U2G G6A C27U A43C C46U C66A C71U	-0.323
G1A U2G G6U A70G	-0.235
C66A A69G A70U	-0.0115
G1A U2C G6A C27U A43C C46U C66U A69G A70G C71U	-0.0617
U2G C27U C46U C66U A70U	-0.0345
G6U C27U A43C A69G A70G C71U	-0.49
